Measured values as given in the EternaBench riboswitch data.

Tested on: MS2 coat protein
Assay: apparent Kd, MS2 coat protein; higher = weaker binding; RNA-MaP array; FMN 200 µM where present
Procedure, shortened: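 The apparent Kd is the median of filtered binding-curve fits, one per cluster, to green signal normalised to red-channel RNA signal and control-cluster median Fmax. The clusters were on Illumina sequencing chips, and stalled E. coli RNA polymerase had transcribed the designs on them. Titration used SNAP-549-labelled MS2 coat protein from 0.7 or 1.5 nM, doubling to 3 µM, without and then with constant ligand, in 100 mM Tris-HCl pH 7.5, 80 mM KCl, 4 mM MgCl2, BSA, DTT, yeast tRNA and Tween-20.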

[1] = designed as: ON switch for flavin mononucleotide, no ligand
[2] = ligand present: flavin mononucleotide, designed as: ON switch for flavin mononucleotide
[3] = designed as: OFF switch for flavin mononucleotide, no ligand
[4] = ligand present: flavin mononucleotide, designed as: OFF switch for flavin mononucleotide

Sequence | apparent Kd [1] | apparent Kd [2] | apparent Kd [3] | apparent Kd [4]
UGUUGUAUUACAGGAUAUCUAUUAUUAUUAUUUAGAGAAGGGUAUUCACAUGAGGAUCACCCAUGUAUAUACGAGGAAGUUGUG | 0.0437 µM | 0.0455 µM |  | 
UUGGACGUCGUAGGAUAUGUAGGAUAGUCCUACAUGAGGAUCACCCAUGUUGACAUGGAAGAAGGACAGAAGGACGAUGUCCAU | 0.553 µM | 0.0354 µM |  | 
GCGUGUCGUGUAGGAUAUGACACAGGAAACUGGUCAGAAGGACAUGAGGAUCACCCAUGUAAAAUGUUCAAGAAUAACGCAUGC |  |  | 0.0278 µM | 0.0392 µM
UUGGACGUCGUAGGAUAUGUAGGAUACUCCUACAUGAGGAUCACCCAUGUUGACAUGGAGGAAGGACAGAAGGACGGUGUCCAU | 0.0258 µM | 0.00646 µM |  | 
GCCAGAGCAGGAUAUUCAAUAUCACACAUGAGGAUCACCCAUGUCCGGCGAAAGCUGGAGGGAGAAGGGCUCUGGC |  |  | 0.0626 µM | 0.0187 µM
GUGCGUGGCUAGGAUAUUGUGGAGUUUAGUCAGCGAGAAGGAGCCACAUGAGGAUCACCCAUGUGGUGUUGCUC |  |  | 0.0405 µM | 0.101 µM
ACAUGAAAUCGAGGAUAUGCAAAAAAAAAAAAAGCAGAAGGCGAAAAAAAAACUCGAAAAAACAUGAGGAUCACCCAUGUAAAA |  |  | 0.0264 µM | 0.0229 µM
ACAUUGAAUGUGAGGAUAUCGAUGUGAUGGGUUGUCGAGAAGGCACAUGAGGAUCACCCAUGUGGGUUGUAGCA |  |  | 0.144 µM | 0.362 µM
CCGGAAAUAGAGGAUAUAGGACUGGAUACAGUCCUAGAAGGCUAUACAUGAGGAUCACCCAUGUGUCCUACCGG |  |  | 0.0157 µM | 0.044 µM
ACAUGAUAUGUAGGAUAUCACAUUAAUUGAUUAAUAUAUCAAUAUAGAAUUUGAGAAGGACAUUUACAUGAGGAUCACCCAUGU |  |  | 0.0107 µM | 0.00871 µM
CGAUAUGAUGCAGGAUAUCUAUCUUGAAUGAGGAGAGAAGGGCAAACCGAGACAUAAGCCUUAUUACAUGAGGAUCACCCAUGU |  |  | 0.0104 µM | 0.00938 µM
AAGAAGUCAGGAUAUCGUUAAUUUAGUUGUUUGUAUUAGUUCGAGAAGGGACAUGAGGAUCACCCAUGUAAGAA |  |  | 0.0352 µM | 0.0427 µM
GUAGCUAUCGGAGGAUAUUCAUACCGAAAACGGACAUGAGGAUCACCCAUGUGGCGAAAGUCUUGGGAGAAGGCCGAUAGCUAC | 0.0392 µM | 0.00762 µM |  | 
AGUUAUUCAGGAUAUGGUGUGUUAUACAUGAGGAUCACCCAUGUAGAUCCUGGUUAGGCCUCAGAAGGGAAUGUUC |  |  | 0.182 µM | 0.183 µM
AGUGUCAUCGAGAAGGCCUCAACAUGAGGAUCACCCAUGUUGUAAUAUGGGAGGAUAUCGAUGAUACAGCUACGUUUCGUAGCA | 0.0207 µM | 0.00579 µM |  | 
UAUAACUAACAGAAGGGUAUUUGGGAUCAUUAUUAGGAGGAAAUACUAUACAGGAUAUGUAAUACAUGAGGAUCACCCAUGUUC | 0.02 µM | 0.0157 µM |  | 
CGUGUUGACGAAGGAUAUGGAUACAUGAGGAUCACCCAUGUAUAUUUUGUGAUCAAGUUUAAGAUCCAGAAGGUCGUUGACACG |  |  | 0.0776 µM | 0.131 µM
AUGGUACAUGAGGAUCACCCAUGUCAGGAUAUCGGCUGUGACGUGAAAAGAGUGUUAGCGAGAAGGGACUGCAA |  |  | 0.0373 µM | 0.0431 µM
UUCCGGCGUGUAGGAUAUGGAUCCGAUUAGGAUCCAGAAGGACAUGAGGAUCACCCAUGUACAUGUAAACAGUCAUCACCGGAG |  |  | 0.00736 µM | 0.0114 µM

Sequence | apparent Kd [1] | apparent Kd [2] | apparent Kd [3] | apparent Kd [4]
GUGCGGUCAGGAUAUGCAUGGCGGGACUUGCGUCGUGGCGUGGAGAAGGGACAUGAGGAUCACCCAUGUGGAGC |  |  | 0.0514 µM | 0.0542 µM
GUAGCAUACCGAGGAUAUUCAGGGCGUGGAUAUACAUGAGGAUCACCCAUGUGGCGGAAGCCUAGGGAGAAGGCGGGAUGCUAC | 0.0223 µM | 0.0155 µM |  | 
GCCUUAUUGGUCAGGAUAUACAUUUGUUACUCUUUGUAGAAGGGACAUGAGGAUCACCCAUGUACAUUACAUUC |  |  | 0.0208 µM | 0.0335 µM
UGGCGUUGAGGAUAUACAUUGAAUAAGAUUCAUGUAAAACUACAUGAGGAUCACCCAUGUAGAAGGCAAUGCCU |  |  | 0.0169 µM | 0.0277 µM
UGGUUGUCAGGAUAUUGGGUAUUCAACUUUAGUUUUAUAUUCGAGAAGGGACAUGAGGAUCACCCAUGUUACGU |  |  | 0.0362 µM | 0.166 µM
GGGUGGCGUAGAGGAUAUGUGUUACAUGAGGAUCACCCAUGUGCAUAUGAUGUUCGUGUGUCUGCAUAGAAGGCUACGUCGCUA | 0.0283 µM | 0.0276 µM |  | 
GCGCCAUCGUGAGAUGGCGUACCAACAUGAGGAUCACCCAUGUAGGAUAUCGAUUGCUUUGCAGUCGAGAAGGGCAUGAUAAGU |  |  | 0.022 µM | 0.0284 µM
GGUUAAUAUCGAGGAUAUGUCUAGACACAUGAGGAUCACCCAUGUAUGUGUAUAGAAGGCGAUAUUAACAGCAUGUUACAUGCG | 0.0388 µM | 0.0164 µM |  | 
UUGGACAGCUAGAGCUGUUAAGUACAUGAGGAUCACCCAUGUCAGGAUAUCCUUCCGCAAUGCGAGGAGAAGGGACAGGGUCCC |  |  | 0.0647 µM | 0.149 µM
AAUAGUAAGUAGAAGGUAGUAAGUAUGUUAAUCUUGUUAACAUGAGGAUCACCCAUGUAGACUACUAAGGAUAUACAUCGAUAG |  |  | 0.0143 µM | 0.0137 µM
GAUAGGAUGUGAGGAUAUGCUGAGGAUACUUCAGCAGAAGGCACAUGAGGAUCACCCAUGUACACUUAUCAUAAAUACCCUAUC |  |  | 0.013 µM | 0.0179 µM
AGGGUGGGCUCAGGAUAUCAGGAAGGGAUGUGGACAUGAGGAUCACCCAUGUACCAGUGUUGUUAUGAGAAGGGAGAUAUUGUA | 0.0167 µM | 0.0135 µM |  | 
UGCCAGGAGGAGAAGGGAGCACAUGAGGAUCACCCAUGUGGUCCGGGCUGCUCAGGAUAUCCUAACUGUACGCAUUACUACGAA |  |  | 0.119 µM | 0.0232 µM
GGAUAGGACAGAGGAUAUACGUGCGAGAGAUACUAGCAAAAUUUCCUCACAUGAGGAUCACCCAUGUAGAAGGCUGUCCUAUCG |  |  | 0.162 µM | 0.195 µM
GCACUGGAUGUAGGAUAUCAGGACGAUAAGUCCUGAGAAGGACAUGAGGAUCACCCAUGUACCUCAAACCAGUGCUAUAAUAUA |  |  | 0.0151 µM | 0.03 µM
CCUCGACAUGAGGAUCACCCAUGUUAGGAUAUGGGAGCGGGAAUUUGAGUAUUCGUACCCAGAAGGAACAGUUA |  |  | 0.0426 µM | 0.096 µM
UCGGCGCGAGGAUAUGCGGUUGCUUGGUAGGGUCGUGGCGUACAUGAGGAUCACCCAUGUAGAAGGCGCGCCGC |  |  | 0.0196 µM | 0.0259 µM
GGCGUUGAAGGAUAUUGAUAUCCGGACAUGAGGAUCACCCAUGUGAGACAUACUUAUAUGCGAGAAGGUCAGGCCC |  |  | 0.16 µM | 0.139 µM
CAAAUUAGCGAGAAGGAGCGCCCGUAGGUACAUGAGGAUCACCCAUGUCCUUUGUGCUCUACGCGCUAGGAUAUCGAUAAACAG |  |  | 0.0128 µM | 0.0994 µM

Sequence | apparent Kd [1] | apparent Kd [2] | apparent Kd [3] | apparent Kd [4]
CGGAUGUGAGGAUAUACAUGAGGAUCACCCAUGUGAGCCAGCUAGCUGACUGGCUCGUGUAGAAGGCACGUCUG |  |  | 0.0155 µM | 0.0289 µM
CAGUACUGAGGAUAUACAUGAGGAUCACCCAUGUGUUCCAGCUAGGAAACUAGCUAAAGUAGAAGGCAGUACUG |  |  | 0.0219 µM | 0.424 µM
UCGCUGCGAGGAUAUACAUGAGGAUCACCCAUGUGCGGGUCCGGGUCUUUGUCCAUUAGUAGAAGGCGCAGUGA |  |  | 0.305 µM | 0.0827 µM
UAUGGUUAAGUCAGGAUAUACGUGCAGAUAUCUGAGUAGAAGGGACAUGAGGAUCACCCAUGUAUGGUAGUGUU |  |  | 0.0799 µM | 0.132 µM
ACAUGAGGAUCACCCAUGUUGAUAGUAGAAGGGACAGAGAAGUAGUAACAUGAGGAUCACCCAUGUCAGGAUAUGCGAAUUGGA | 0.0352 µM | 0.0301 µM |  | 
AGCUGGUGACAGCAAGAAAGUUCACAUGAGGAUCACCCAUGUAGAAGGCUGUACGGUUACCGUACAGAGGAUAUACAUAGAAAG |  |  | 0.0199 µM | 0.0315 µM
UUAUAUAGAGUGAGGAUAUGCUGGUCCUUGGAUCAGCAGAAGGCACAUGAGGAUCACCCAUGUAAAAUAAUAUU |  |  | 0.0242 µM | 0.0411 µM
AAAAAGACAGGAUAUACAUGAAAAAAAAAAAAAAAAAAAAAACAUGAGGAUCACCCAUGUAGAAGGGUCAAAAA |  |  | 0.111 µM | 0.106 µM
UGUGCGUAUGUGAGGAUAUGCUGGUCCUUGGCUCGGCAGAAGGCACAUGAGGAUCACCCAUGUGGUGUCGUACC |  |  | 0.0386 µM | 0.189 µM
GACAGACAUGAGGAUCACCCAUGUGAAAACGUACAAGGAUAUGUGUGGAAACCGUACUAUACAGAAGGUGUCUGUC | 0.0945 µM | 0.087 µM |  | 
UCUACAUAAAUUCAUCAAUACAGAAAGGAUAUGAAAUACAUGAGGAUCACCCAUGUUCAUGGGAAUUAGAAGGUUCAAUUAGCU |  |  | 0.22 µM | 0.137 µM
UUCAAGUUGCGAGGAUAUCGUGUUAACAUGAGGAUCACCCAUGUAAAGGUUUAUUAAUUAAUCUUCGAGAAGGCGCUUAAUGUA | 0.0293 µM | 0.0195 µM |  | 
AAAAAACAAGGAUAUACGAAGGAUGGUUAUCUUAAUUUUUGACAUGAGGAUCACCCAUGUAGAAGGUGUUAAAA |  |  | 0.0379 µM | 0.0762 µM
CUCUUGUCAGGAUAUCUAAGCUGCCUCCCAGUAGCCGAAUUAGAGAAGGGACAUGAGGAUCACCCAUGUAAACG |  |  | 0.105 µM | 0.0343 µM
CGCAAGUAUACAUGAGGAUCACCCAUGUCAGAAAGGGUAAUCAGAAGGUACUAUUAGAGAUAGAGUAAGGAUAUGAAAUUUGCG | 0.718 µM | 0.138 µM |  | 
AUGCUUCACACAGGAUAUACAUGAGGAUCACCCAUGUGUCCUCCGUAGCUGACACGAGCUACGCUGUAGAAGGGUGUGAAGCAU |  |  | 0.234 µM | 0.223 µM
GGGCUCGGUGUGAGGAUAUCGGGCUCUAAAGGGCUCGAGAAGGCACAUGAGGAUCACCCAUGUAAGUCGGGCUC |  |  | 0.0148 µM | 0.015 µM
UUACUCAUGUAAGGAUAUGCAGCCGUUUCGGCUGCAGAAGGUACUAUAAUACAUGAGGAUCACCCAUGUCUAUAAAAUAAAGGC | 0.0489 µM | 0.0502 µM |  | 
